Experimental data: ChEMBL document CHEMBL1130204, “3 alpha-Hydroxy-3 beta-(phenylethynyl)-5 beta-pregnan-20-ones: synthesis and pharmacological activity of neuroactive steroids with high affinity for GABAA receptors” (J Med Chem, 1997)

Key:
[1] = biological target: GABA-A receptor; anion channel; assay: In vitro inhibition of [35S]TBPS binding to gamma-aminobutyric-acid A receptor in rat brain cortical membranes in the presence of 5 uM GABA.; type: cell membranes, Membrane
In short: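 Rat cortical P2 membranes, washed in 200 mM NaCl/50 mM Na-K phosphate pH 7.4, incubated 90 min at room temperature with 2 nM [35S]TBPS, 5 µM GABA and test drug in DMSO (final 0.5%). Nonspecific binding taken with 2 µM unlabeled TBPS. Filtration, then scintillation counting. Partial vs full and one- vs two-component models chosen by F-test.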

Rattus norvegicus = organism: Rattus norvegicus; assay: The maximum inhibitory potency was calculated by fitting [35S]TBPS inhibition data to a sigmoid function (rat brain cortical P2 membranes); type: functional
In short: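 Rat cortical P2 membranes washed in 200 mM NaCl/50 mM Na-K phosphate pH 7.4, incubated 90 min at room temperature with 2 nM [35S]TBPS, 5 µM GABA and test drug in DMSO (final 0.5%). Nonspecific binding defined with 2 µM unlabeled TBPS. Filtration, scintillation counting. Fits to one- or two-component, full or partial inhibition models chosen by F-test; IC50 and Imax as mean ± SEM of individual experiments.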

Mus musculus = assay: Percent of animals (n=8) not exhibiting PTZ-induced ( Pentylentetrazol protection) seizures 10 min following a 10 mg/kg ip dose of steroid.; type: functional; conditions: route intraperitoneal
In short: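 Male NSA mice (15-20 g), n = 8. […] Mice watched 30 min for clonic seizure (forelimb clonus ≥3 s). Read-out is the percent of mice protected.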

[2] = Slope value was determined
[3] = biological target: GABA-A receptor; alpha-1/beta-2/gamma-2 (Homo sapiens) (UniProt P14867+P47870+P18507); assay: Efficacy as fractional response (FR) relative to GABA maximum current elicited in the Xenopus oocytes; type: functional, cell-based; conditions: Oocyte
In short: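 Xenopus oocytes expressing α1β2γ2L GABAA receptors (~1 ng each cRNA), two-electrode voltage clamp at -70 mV in frog Ringer's pH 7.4. GABA set to give ~5% of maximal current (1 mM GABA). Steroid co-applied with 0.3% DMSO. Response taken as potentiation plus any direct current, expressed as a fraction of GABA maximum, fit to a four-parameter logistic.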

[4] = biological target: T1, GABA-A receptor; alpha-1/beta-2/gamma-2 (Homo sapiens, UniProt P14867+P18507+P47870); assay: Steroid potentiation of 5% GABA responses in Xenopus oocytes expressing human alpha-1-beta-2-gamma-2L subunits of GABA-A receptor; type: functional, cell-based, Oocyte
T1 sequence (P14867 whole entry): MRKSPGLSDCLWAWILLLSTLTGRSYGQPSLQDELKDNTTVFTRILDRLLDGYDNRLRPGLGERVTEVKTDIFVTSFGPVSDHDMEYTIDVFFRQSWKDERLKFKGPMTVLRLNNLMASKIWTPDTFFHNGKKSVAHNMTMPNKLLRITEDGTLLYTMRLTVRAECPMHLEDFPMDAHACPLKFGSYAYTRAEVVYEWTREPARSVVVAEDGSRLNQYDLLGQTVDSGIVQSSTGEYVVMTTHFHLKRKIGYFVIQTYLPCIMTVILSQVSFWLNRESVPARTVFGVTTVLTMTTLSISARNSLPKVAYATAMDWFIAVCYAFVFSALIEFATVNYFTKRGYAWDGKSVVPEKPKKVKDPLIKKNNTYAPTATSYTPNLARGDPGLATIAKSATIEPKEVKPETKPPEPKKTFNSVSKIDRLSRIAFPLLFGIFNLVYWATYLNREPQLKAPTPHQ
T1 sequence (P47870 whole entry): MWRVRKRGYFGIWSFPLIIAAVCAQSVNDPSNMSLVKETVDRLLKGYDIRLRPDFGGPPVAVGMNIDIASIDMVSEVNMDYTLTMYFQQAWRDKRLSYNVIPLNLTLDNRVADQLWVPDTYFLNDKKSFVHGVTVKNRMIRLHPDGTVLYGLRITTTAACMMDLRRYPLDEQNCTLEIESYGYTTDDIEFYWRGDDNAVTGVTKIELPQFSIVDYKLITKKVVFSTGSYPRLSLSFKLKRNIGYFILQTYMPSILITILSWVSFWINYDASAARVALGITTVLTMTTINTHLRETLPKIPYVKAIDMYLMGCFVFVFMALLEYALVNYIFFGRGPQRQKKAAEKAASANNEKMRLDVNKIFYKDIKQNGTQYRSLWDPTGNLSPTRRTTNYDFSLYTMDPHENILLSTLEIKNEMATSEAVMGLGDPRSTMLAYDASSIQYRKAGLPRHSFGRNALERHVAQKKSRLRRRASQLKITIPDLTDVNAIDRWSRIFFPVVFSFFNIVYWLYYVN
T1 sequence (P18507 whole entry): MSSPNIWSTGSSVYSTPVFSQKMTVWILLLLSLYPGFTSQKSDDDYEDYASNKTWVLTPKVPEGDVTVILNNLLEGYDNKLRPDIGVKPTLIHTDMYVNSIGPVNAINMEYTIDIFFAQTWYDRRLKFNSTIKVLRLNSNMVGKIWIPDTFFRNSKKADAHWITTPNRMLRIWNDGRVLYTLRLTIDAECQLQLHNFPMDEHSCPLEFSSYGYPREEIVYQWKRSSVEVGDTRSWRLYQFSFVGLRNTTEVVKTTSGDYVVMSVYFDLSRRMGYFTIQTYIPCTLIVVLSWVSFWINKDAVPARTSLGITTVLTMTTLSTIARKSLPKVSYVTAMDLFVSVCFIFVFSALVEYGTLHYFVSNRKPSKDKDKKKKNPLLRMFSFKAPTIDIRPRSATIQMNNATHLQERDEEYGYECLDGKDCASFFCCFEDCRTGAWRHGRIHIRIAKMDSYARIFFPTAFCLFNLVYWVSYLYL
In short: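 Xenopus oocytes injected with α1, β2, γ2L cRNAs (~1 ng each). Two-electrode voltage clamp at -70 mV in frog Ringer's, pH 7.4. GABA set to give about 5% of the maximal (1 mM GABA) current. Steroid stocks in DMSO diluted into Ringer's, DMSO 0.3%. Modulation is potentiation plus any direct steroid current, fitted to a four-parameter logistic. Mean ± SEM.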

Structure (SMILES) | IC50 [1] [nM] | Imax (Rattus norvegicus) [%] | PTZ protection (Mus musculus) [%] | Slope [2] | Efficacy [3] | EC50 [4] [nM]
CC(=O)[C@H]1CC[C@H]2[C@@H]3CC[C@@H]4C[C@@](O)(Cc5ccccc5)CC[C@]4(C)[C@H]3CC[C@]12C | 110 | 101 | 38 |  |  | 
CCOC(=O)c1ccc(C#C[C@@]2(O)CC[C@@]3(C)[C@H](CC[C@@H]4[C@@H]3CC[C@]3(C)[C@@H](C(C)=O)CC[C@@H]43)C2)cc1 | 12 | 97 | 19 |  |  | 
CC(=O)[C@H]1CC[C@H]2[C@@H]3CC[C@@H]4C[C@@](O)(c5ccccc5)CC[C@]4(C)[C@H]3CC[C@]12C | 380 | 89 | 25 |  |  | 
CC(=O)[C@H]1CC[C@H]2[C@@H]3CC[C@@H]4C[C@@](O)(CCc5ccccc5)CC[C@]4(C)[C@H]3CC[C@]12C | 150 | 102 | 0 |  |  | 
CC(=O)[C@H]1CC[C@H]2[C@@H]3CC[C@@H]4C[C@@](O)(C#Cc5ccc(C)cc5)CC[C@]4(C)[C@H]3CC[C@]12C | 83 | 84 | 50 |  |  | 
COc1ccccc1C#C[C@@]1(O)CC[C@@]2(C)[C@H](CC[C@@H]3[C@@H]2CC[C@]2(C)[C@@H](C(C)=O)CC[C@@H]32)C1 | 170 | 89 | 0 |  |  | 
CC(=O)[C@H]1CC[C@H]2[C@@H]3CC[C@@H]4C[C@@](O)(C#Cc5ccc(C(F)(F)F)cc5)CC[C@]4(C)[C@H]3CC[C@]12C | 56 | 88 | 0 |  |  | 
CC(=O)[C@H]1CC[C@H]2[C@@H]3CC[C@@H]4C[C@@](O)(CCCc5ccccc5)CC[C@]4(C)[C@H]3CC[C@]12C | 190 | 91 | 13 |  |  | 
CC(=O)[C@H]1CC[C@H]2[C@@H]3CC[C@@H]4C[C@@](O)(C#Cc5ccc(N(C)C)cc5)CC[C@]4(C)[C@H]3CC[C@]12C | 40 | 78 | 50 | 1.1 | 0.76 | 18
CCN(CC)C(=O)c1ccc(C#C[C@@]2(O)CC[C@@]3(C)[C@H](CC[C@@H]4[C@@H]3CC[C@]3(C)[C@@H](C(C)=O)CC[C@@H]43)C2)cc1 | 93 | 91 | 13 |  |  | 
CC(=O)[C@H]1CC[C@H]2[C@@H]3CC[C@@H]4C[C@@](O)(C#Cc5cccc(O)c5)CC[C@]4(C)[C@H]3CC[C@]12C | 420 | 100 | 0 |  |  | 
CC(=O)[C@H]1CC[C@H]2[C@@H]3CC[C@@H]4C[C@@](O)(C#Cc5ccc(-c6ccccc6)cc5)CC[C@]4(C)[C@H]3CC[C@]12C | 54 | 90 | 0 |  |  | 
CCOC(=O)c1ccc(C#C[C@@]2(O)CC[C@H]3[C@H](CC[C@@H]4[C@@H]3CC[C@]3(C)[C@@H](C(C)=O)CC[C@@H]43)C2)cc1 | 26 | 94 | 13 |  |  | 
CC(=O)[C@H]1CC[C@H]2[C@@H]3CC[C@@H]4C[C@@](O)(C#Cc5ccc(O)cc5)CC[C@]4(C)[C@H]3CC[C@]12C | 2300 | 100 | 0 |  |  | > 1000
CC(=O)[C@H]1CC[C@H]2[C@@H]3CC[C@@H]4C[C@@](O)(C#Cc5ccc([N+](=O)[O-])cc5)CC[C@]4(C)[C@H]3CC[C@]12C | 42 | 98 | 13 |  |  | 
CC(=O)[C@H]1CC[C@H]2[C@@H]3CC[C@@H]4C[C@@](O)(C#Cc5ccc(C#N)cc5)CC[C@]4(C)[C@H]3CC[C@]12C | 60 | 85 | 44 |  |  | 
CC(=O)[C@H]1CC[C@H]2[C@@H]3CC[C@@H]4C[C@@](O)(C#Cc5ccccc5)CC[C@]4(C)[C@H]3CC[C@]12C | 100 | 100 | 25 |  |  | 
CC(=O)[C@H]1CC[C@H]2[C@@H]3CC[C@@H]4C[C@](C)(O)CC[C@]4(C)[C@H]3CC[C@]12C | 37 |  |  |  |  | 
C#C[C@@]1(O)CC[C@@]2(C)[C@H](CC[C@@H]3[C@@H]2CC[C@]2(C)[C@@H](C(C)=O)CC[C@@H]32)C1 | 39 |  |  |  |  | 
CC(=O)[C@H]1CC[C@H]2[C@@H]3CC[C@@H]4C[C@@](O)(C#Cc5ccc(C(=O)c6ccccc6)cc5)CC[C@]4(C)[C@H]3CC[C@]12C | 55 | 96 | 38 |  |  | 
COc1ccc(C#C[C@@]2(O)CC[C@@]3(C)[C@H](CC[C@@H]4[C@@H]3CC[C@]3(C)[C@@H](C(C)=O)CC[C@@H]43)C2)cc1OC | 290 | 102 | 13 |  |  | 
CC(=O)[C@H]1CC[C@H]2[C@@H]3CC[C@@H]4C[C@@](O)(C#Cc5ccc(C(N)=O)cc5)CC[C@]4(C)[C@H]3CC[C@]12C | 1800 | 96 | 13 |  |  | 
CC(=O)[C@H]1CC[C@H]2[C@@H]3CC[C@@H]4C[C@@](O)(C#Cc5ccc(Cl)cc5)CC[C@]4(C)[C@H]3CC[C@]12C | 70 | 88 | 0 |  |  | 
CC(=O)[C@H]1CC[C@H]2[C@@H]3CC[C@@H]4C[C@@](O)(C#Cc5ccc6c(c5)OCO6)CC[C@]4(C)[C@H]3CC[C@]12C | 68 | 93 | 13 |  |  | 
COc1ccc(C#C[C@@]2(O)CC[C@@]3(C)[C@H](CC[C@@H]4[C@@H]3CC[C@]3(C)[C@@H](C(C)=O)CC[C@@H]43)C2)cc1 | 42 | 84 | 25 |  |  | 
